Assay results as given in ChEMBL document CHEMBL5649170, “Sustained microglial depletion with CSF1R inhibitor impairs parenchymal plaque development in an Alzheimer's disease model” (Nat Commun, 2019).
Activity calls are given as the source filed them. The rule behind the calls is not given here.

What was measured:
[1] = target: T1, Protein kinase C beta type (Homo sapiens, UniProt P05771); assay: Inhibition of PRKCB1 (unknown origin)
[2] = target: Platelet-derived growth factor receptor alpha (Homo sapiens, UniProt P16234); assay: Inhibition of PDGFRA (unknown origin)
Sequence of Platelet-derived growth factor receptor alpha (P16234 whole entry): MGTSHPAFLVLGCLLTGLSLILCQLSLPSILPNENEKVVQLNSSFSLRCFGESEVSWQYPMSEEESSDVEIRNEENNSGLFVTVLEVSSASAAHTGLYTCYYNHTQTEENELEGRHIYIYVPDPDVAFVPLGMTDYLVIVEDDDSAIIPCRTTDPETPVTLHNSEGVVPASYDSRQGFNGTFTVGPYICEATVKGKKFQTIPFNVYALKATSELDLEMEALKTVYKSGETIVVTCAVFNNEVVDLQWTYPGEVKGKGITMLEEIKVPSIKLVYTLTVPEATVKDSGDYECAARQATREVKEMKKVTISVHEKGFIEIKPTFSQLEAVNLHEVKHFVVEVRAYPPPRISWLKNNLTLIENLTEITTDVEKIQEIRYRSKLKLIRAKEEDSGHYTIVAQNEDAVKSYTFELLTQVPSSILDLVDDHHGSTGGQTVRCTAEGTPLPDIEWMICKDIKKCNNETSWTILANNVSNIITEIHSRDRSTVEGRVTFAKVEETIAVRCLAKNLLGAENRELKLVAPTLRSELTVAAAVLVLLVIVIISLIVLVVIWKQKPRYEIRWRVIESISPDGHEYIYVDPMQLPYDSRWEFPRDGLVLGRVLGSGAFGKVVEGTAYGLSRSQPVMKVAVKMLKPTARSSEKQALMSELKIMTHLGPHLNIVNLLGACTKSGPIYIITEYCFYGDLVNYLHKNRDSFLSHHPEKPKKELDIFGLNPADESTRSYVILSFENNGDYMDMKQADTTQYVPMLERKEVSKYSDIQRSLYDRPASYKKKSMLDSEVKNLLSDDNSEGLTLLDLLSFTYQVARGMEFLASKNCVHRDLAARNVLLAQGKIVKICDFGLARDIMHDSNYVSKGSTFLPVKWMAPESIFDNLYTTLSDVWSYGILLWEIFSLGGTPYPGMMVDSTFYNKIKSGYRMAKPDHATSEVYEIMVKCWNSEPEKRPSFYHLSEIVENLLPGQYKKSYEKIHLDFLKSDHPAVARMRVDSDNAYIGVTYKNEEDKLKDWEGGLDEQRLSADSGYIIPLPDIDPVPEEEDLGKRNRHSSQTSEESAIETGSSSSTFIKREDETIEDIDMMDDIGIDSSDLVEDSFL

Mus musculus [3] = assay: Antialzheimer activity in 5XFAD mouse assessed as number of S100bteta positive cells per FOV in somatosensory cortex at 1200 ppm administered as rodent chow for 10 to 24 weeks by immunolabelling based confocal microscopic analysis (reference value: 283 to 357); assay type: functional; conditions: route po, time 10-24 weeks
[4] = AUC (0 to 24 hrs) in mouse brain at 300 ppm administered as rodent chow for 14 days; assay type: ADME, tissue-based; conditions: route po, time 14 day
[5] = Effect on Rtn4r gene expression in wildtype mouse hippocampus assessed as percent change in Reads Per kilo base per Million mapped reads at 1200 ppm administered as rodent chow starting from 1.5 months and measured after 7 months by RNA-Seq analysis (reference value: 88.030 to 132.504 %); assay type: functional; conditions: route po, time 5.5 months, 4015 h
[6] = target: Serine/threonine-protein kinase TBK1 (Homo sapiens, UniProt Q9UHD2); assay: Inhibition of TBK1 (unknown origin)
Mus musculus [7] = assay: Effect on APP processing pathway in 5XFAD mouse assessed as PEN2 protein signal intensity in cortex at 1200 ppm administered as rodent starting from 1.5 months and measured after 7 months (reference value: 13.636 to 217.511 %); assay type: functional; conditions: route po, time 5.5 months, 4015 h
[8] = Prevention of Kcnq3 gene downregulation in 5XFAD mouse hippocampus assessed as percent change in Reads Per kilo base per Million mapped reads at 1200 ppm administered as rodent chow starting from 1.5 months and measured after 7 months by RNA-Seq analysis (reference value: 55.386 to 68.581 %); assay type: functional; conditions: route po, time 5.5 months, 4015 h
Mus musculus [9] = assay: Prevention of Gls gene downregulation in 5XFAD mouse hippocampus at 1200 ppm administered as rodent chow starting from 1.5 months and measured after 7 months by Nanostring analysis; assay type: functional, tissue-based; conditions: route po, time 5.5 months
[10] = target: Serine/threonine-protein kinase 4 (Homo sapiens, UniProt Q13043); assay: Inhibition of STK4 (unknown origin)
[11] = target: T1, Protein kinase C beta type; assay: Inhibition of PRKCB2 (unknown origin)
[12] = target: Leukocyte tyrosine kinase receptor (Homo sapiens, UniProt P29376); assay: Inhibition of LTK (unknown origin)
[13] = target: Fibroblast growth factor receptor 1 (Homo sapiens, UniProt P11362); assay: Inhibition of FGFR1 (unknown origin)
Sequence of Fibroblast growth factor receptor 1 (P11362 whole entry): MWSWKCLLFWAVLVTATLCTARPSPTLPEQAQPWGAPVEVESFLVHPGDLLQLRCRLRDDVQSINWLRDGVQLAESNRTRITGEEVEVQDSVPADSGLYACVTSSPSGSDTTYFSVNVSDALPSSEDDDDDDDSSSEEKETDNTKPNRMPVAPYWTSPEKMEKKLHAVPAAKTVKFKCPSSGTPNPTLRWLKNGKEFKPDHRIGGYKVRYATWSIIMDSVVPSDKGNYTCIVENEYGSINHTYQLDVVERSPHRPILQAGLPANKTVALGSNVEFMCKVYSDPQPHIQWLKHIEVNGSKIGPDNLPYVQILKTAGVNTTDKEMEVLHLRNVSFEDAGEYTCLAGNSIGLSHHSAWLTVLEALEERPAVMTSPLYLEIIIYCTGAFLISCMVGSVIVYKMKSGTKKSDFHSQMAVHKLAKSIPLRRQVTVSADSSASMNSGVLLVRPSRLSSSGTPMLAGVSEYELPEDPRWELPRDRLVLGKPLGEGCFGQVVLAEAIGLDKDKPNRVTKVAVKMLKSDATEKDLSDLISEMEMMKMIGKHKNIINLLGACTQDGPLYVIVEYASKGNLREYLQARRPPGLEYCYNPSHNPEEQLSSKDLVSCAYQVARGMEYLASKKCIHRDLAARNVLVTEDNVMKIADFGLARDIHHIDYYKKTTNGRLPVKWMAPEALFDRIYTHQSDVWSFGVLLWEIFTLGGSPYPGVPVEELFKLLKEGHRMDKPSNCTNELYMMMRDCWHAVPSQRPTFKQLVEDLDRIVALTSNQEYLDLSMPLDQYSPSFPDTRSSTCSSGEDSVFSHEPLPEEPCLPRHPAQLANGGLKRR

[14] = target: Ribosomal protein S6 kinase alpha-6 (Homo sapiens, UniProt Q9UK32); assay: Inhibition of RPS6KA6 (unknown origin)
Sequence of Ribosomal protein S6 kinase alpha-6 (Q9UK32 whole entry): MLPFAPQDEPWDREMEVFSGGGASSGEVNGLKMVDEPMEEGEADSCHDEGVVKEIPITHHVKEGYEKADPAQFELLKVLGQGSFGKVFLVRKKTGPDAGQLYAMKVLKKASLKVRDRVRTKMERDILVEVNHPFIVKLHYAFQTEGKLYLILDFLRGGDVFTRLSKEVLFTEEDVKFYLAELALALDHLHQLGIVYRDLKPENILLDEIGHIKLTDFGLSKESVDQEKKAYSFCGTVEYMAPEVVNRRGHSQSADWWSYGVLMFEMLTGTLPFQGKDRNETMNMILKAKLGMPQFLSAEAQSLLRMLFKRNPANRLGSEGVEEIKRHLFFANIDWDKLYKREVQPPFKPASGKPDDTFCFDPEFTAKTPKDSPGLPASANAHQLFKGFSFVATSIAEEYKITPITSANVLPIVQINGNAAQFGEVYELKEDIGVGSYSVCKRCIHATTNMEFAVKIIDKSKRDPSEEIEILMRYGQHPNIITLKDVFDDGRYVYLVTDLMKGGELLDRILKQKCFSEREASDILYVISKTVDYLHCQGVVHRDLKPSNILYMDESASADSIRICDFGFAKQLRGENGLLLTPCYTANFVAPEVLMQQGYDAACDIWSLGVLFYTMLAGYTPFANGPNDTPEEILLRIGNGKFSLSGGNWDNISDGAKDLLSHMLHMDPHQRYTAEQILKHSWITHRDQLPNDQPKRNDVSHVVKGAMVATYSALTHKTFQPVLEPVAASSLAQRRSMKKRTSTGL

[15] = Effect on Cx3cr1 gene expression in wild type mouse thalamus at 1200 ppm administered as rodent chow starting from 1.5 months and measured after 7 months by RNA-Seq analysis (reference value: 10.263 to 12.137 RPKM); assay type: functional; conditions: route po, time 5.5 months, 4015 h
[16] = Effect on Hexb gene expression in 5XFAD mouse thalamus at 1200 ppm administered as rodent chow starting from 1.5 months and measured after 7 months by RNA-Seq analysis (reference value: 75.322 to 93.439 RPKM); assay type: functional; conditions: route po, time 5.5 months, 4015 h
[17] = target: Cytoplasmic tyrosine-protein kinase BMX (Homo sapiens, UniProt P51813); assay: Inhibition of BMX (unknown origin)
Sequence of Cytoplasmic tyrosine-protein kinase BMX (P51813 whole entry): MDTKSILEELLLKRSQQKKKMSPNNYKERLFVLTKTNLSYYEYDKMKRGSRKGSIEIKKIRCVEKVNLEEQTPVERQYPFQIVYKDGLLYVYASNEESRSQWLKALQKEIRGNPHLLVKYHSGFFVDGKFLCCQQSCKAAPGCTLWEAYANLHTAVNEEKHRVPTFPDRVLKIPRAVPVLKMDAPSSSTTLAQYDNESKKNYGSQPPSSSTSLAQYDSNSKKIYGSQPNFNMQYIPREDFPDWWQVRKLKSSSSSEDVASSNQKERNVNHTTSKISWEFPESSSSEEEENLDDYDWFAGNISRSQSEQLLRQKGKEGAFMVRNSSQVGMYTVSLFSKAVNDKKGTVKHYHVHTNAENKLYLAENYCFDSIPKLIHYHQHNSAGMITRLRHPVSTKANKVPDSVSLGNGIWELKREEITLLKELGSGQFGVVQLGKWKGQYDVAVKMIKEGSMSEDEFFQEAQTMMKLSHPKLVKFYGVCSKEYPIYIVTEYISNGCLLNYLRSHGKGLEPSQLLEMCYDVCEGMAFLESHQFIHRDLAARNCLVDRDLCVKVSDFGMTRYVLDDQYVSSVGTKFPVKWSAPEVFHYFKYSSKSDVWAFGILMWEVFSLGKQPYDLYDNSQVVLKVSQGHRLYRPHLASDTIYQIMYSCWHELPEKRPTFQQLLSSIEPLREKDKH

Ephrin type-A receptor 3 = Ephrin type-A receptor 3 (Homo sapiens, UniProt P29320); assay: Inhibition of EPHA3 (unknown origin)
Mus musculus [18] = assay: Antialzheimer activity in 5XFAD mouse assessed as number of S100bteta positive cells per FOV in […] cortex at 1200 ppm administered as rodent chow for 10 to 24 weeks by immunolabelling based confocal microscopic analysis (reference value: 320 to 427); assay type: functional; conditions: route po, time 10-24 weeks
Mus musculus [19] = assay: Antialzheimer activity in 5XFAD mouse assessed as percent change in claudin-5 intensity of retro spinal cortex at 1200 ppm administered as rodent chow starting from 1.5 months and measured after 4 months by immunolabeling analysis relative to control; assay type: functional; conditions: route po, time 2.5 months, 1825 h
Mus musculus [20] = assay: Antialzheimer activity in 5XFAD mouse assessed as alteration in plaque morphology in cortex at 1200 ppm administered as rodent chow starting from 1.5 months and measured after 7 months by Thio-S labeling based confocal microscopic analysis; assay type: functional, organism-based; conditions: route po, time 5.5 months
[21] = Effect on C1qa gene expression in 5XFAD mouse cortex at 1200 ppm administered as rodent chow starting from 1.5 months and measured after 7 months by RNA-Seq analysis (reference value: 31.609 to 64.988 RPKM); assay type: functional; conditions: route po, time 5.5 months, 4015 h
Summary of the method: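 WT and 5xFAD mice were treated with 1200 ppm PLX5622 chow or control chow from 1.5 to 7 months of age. Brains were microdissected into cortex, hippocampus and thalamus, and RNA was extracted from tissue powder. Whole-transcriptome RNA-Seq libraries were sequenced, with n = 4 per group per region (48 samples).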

[22] = target: PI3-kinase p110-alpha/p85-alpha (Homo sapiens, UniProt P42336); assay: Inhibition of PIK3CA/PIK3R1 (unknown origin); assay type: protein-complex assay
[23] = Effect on Hexb gene expression in wild type mouse cortex at 1200 ppm administered as rodent chow starting from 1.5 months and measured after 7 months by RNA-Seq analysis (reference value: 38.813 to 48.079); assay type: functional; conditions: route po, time 5.5 months, 4015 h
[24] = target: Protein kinase C eta type (Homo sapiens, UniProt P24723); assay: Inhibition of PRKCH (unknown origin)
[25] = target: Casein kinase I isoform epsilon (Homo sapiens, UniProt P49674); assay: Inhibition of CSNK1E (unknown origin)
Mus musculus [26] = assay: Antialzheimer activity in 5XFAD mouse assessed as number of Iba positive cells per FOV in retro spinal cortex at 1200 ppm administered as rodent chow starting from 1.5 months and measured after 4 months (reference value: 210 to 529); assay type: functional; conditions: route po, time 2.5 months, 1825 h
[27] = target: Protein kinase C theta type (Homo sapiens, UniProt Q04759); assay: Inhibition of PRKCQ (unknown origin)
Sequence of Protein kinase C theta type (Q04759 whole entry): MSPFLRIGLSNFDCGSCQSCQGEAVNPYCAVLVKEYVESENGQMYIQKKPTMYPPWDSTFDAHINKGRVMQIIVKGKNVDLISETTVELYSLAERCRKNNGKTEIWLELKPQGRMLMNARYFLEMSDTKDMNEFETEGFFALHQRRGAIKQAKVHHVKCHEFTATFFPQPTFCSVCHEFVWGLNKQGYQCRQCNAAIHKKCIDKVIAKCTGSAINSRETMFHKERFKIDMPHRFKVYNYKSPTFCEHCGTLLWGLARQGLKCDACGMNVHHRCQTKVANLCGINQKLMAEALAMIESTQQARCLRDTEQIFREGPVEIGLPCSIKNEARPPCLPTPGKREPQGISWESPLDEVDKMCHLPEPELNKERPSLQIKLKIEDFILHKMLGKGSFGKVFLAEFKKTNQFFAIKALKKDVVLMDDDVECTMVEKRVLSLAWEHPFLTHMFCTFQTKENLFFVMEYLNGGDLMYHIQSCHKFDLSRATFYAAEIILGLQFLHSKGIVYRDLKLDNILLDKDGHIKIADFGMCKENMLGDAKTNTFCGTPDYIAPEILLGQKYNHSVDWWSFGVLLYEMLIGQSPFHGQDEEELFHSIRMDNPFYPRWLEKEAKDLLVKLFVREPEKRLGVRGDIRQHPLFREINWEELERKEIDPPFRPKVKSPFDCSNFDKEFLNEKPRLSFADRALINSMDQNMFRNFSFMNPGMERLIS

Mus musculus [28] = assay: Antialzheimer activity in 5XFAD mouse assessed as amyloidbeta40 level in detergent soluble thalamus fraction measured per microgram protein at 1200 ppm administered as rodent chow starting from 1.5 months and measured after 7 months by ELISA (reference value: 0 to 0.047 pg); assay type: functional; conditions: route po, time 5.5 months, 4015 h
Summary of the method: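 PLX5622 at 1200 ppm in chow given to 5xFAD mice from 1.5 months to 4 or 7 months of age; cortex and thalamus homogenized in TPER (detergent-soluble), pellets re-homogenized in 70% formic acid and spun 100,000 g, 1 h, 4 °C (insoluble); protein by Bradford/Lowry; Aβ species measured by Meso Scale electrochemiluminescence immunoassay, normalized to protein; n = 7–8 per group at 7 months.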

[29] = Drug concentration in wildtype mouse plasma at 1200 ppm administered as rodent chow for 10 to 24 weeks; assay type: ADME, cell-free; conditions: po, time 10-24 weeks
Summary of the method: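 WT or 5xFAD mice were started at 1.5 months of age on PLX5622 formulated at 1200 ppm in AIN-76A chow, with control chow as comparison. Feeding ran for 10 or 24 weeks. Terminal plasma and brain drug levels were then measured. Groups were sex-balanced and compared by two-tailed independent t-test.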

T1 sequence (P05771 whole entry): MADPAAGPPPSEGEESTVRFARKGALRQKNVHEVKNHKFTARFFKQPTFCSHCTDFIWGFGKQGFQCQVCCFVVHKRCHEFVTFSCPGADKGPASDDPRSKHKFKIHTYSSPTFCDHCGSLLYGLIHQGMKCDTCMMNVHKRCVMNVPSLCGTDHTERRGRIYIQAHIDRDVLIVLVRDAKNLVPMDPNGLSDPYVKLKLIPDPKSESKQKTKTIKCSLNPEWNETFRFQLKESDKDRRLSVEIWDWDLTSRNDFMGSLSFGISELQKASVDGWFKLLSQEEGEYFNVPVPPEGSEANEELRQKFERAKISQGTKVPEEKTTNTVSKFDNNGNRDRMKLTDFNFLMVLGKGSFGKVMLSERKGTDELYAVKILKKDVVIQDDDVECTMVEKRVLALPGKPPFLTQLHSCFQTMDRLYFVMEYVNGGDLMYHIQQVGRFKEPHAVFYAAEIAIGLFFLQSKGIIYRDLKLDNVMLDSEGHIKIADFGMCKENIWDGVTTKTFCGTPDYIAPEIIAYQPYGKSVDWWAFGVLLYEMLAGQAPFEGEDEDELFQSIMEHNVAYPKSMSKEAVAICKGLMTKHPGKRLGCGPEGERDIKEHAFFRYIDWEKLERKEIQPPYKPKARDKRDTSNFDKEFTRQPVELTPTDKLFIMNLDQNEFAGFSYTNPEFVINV

`COc1ncc(F)cc1CNc1ccc(Cc2c[nH]c3ncc(C)cc23)c(F)n1` [PLX-5622] showed an IC50 [1] greater than 1 µM, an IC50 [2] greater than 1 µM and an Activity (Mus musculus [3]) of 307. The AUC at 336 h [4] was 23100 ng·h/mL, the Activity [5] was 89.887% and the IC50 [6] was greater than 1 µM. The Activity (Mus musculus [7]) was 7.565%, the Activity [8] was 68.859% and the Activity (Mus musculus [9]) was “Active”. It also gave an IC50 [10] greater than 1 µM, an IC50 [11] greater than 1 µM and an IC50 [12] greater than 1 µM. For the same compound, the IC50 [13] was greater than 1 µM, the IC50 [14] was greater than 1 µM and the Activity [15] was 0.026 RPKM. For the same compound, the Activity [16] was 10.635 RPKM, the IC50 [17] was greater than 1 µM and the IC50 (Ephrin type-A receptor 3) was greater than 1 µM. The Activity (Mus musculus [18]) was 288, the Activity (Mus musculus [19]) was 33.704% and the Activity (Mus musculus [20]) was “Active”. For the same compound, the Activity [21] was 2.8 RPKM, the IC50 [22] was greater than 1 µM and the Activity [23] was 8.715 RPKM. For the same compound, the IC50 [24] was greater than 1 µM, the IC50 [25] was greater than 1 µM and the Activity (Mus musculus [26]) was 0. The IC50 [27] was greater than 1 µM, the Activity (Mus musculus [28]) was 0 pg and the concentration [29] was 17.8 µM.
